Data: PubChem BioAssay
Inconclusive results are not listed.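 The calls were made as follows, unless noted: active = viability at or below 27.92% in each of two runs, the all-compound median minus 4 SD; inconclusive = no clear call, values can overlap the other calls; inactive = the rest.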

Key:
[1] = OD615 S. cerevisiae growth inhibition, permissive medium, pilot counter-assay, permissive growth control for S. cerevisiae lifespan shortening project (AID 705;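 active = growth inhibition above 25% in both replicates, a cutoff set 3 SD above the mean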); conditions: OD615, 24 h, at 10 µM, stronger effect = higher value
Outline: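 assay system = Saccharomyces cerevisiae strain carrying genetically modified DeaD replicative-lifespan system | medium = SC raffinose/galactose permissive medium | dosing = 10 µM single dose, 0.25% DMSO | schedule = 24 h compound exposure at 30 °C after 4 h pre-growth | measured by = OD at 615 nm | read-out basis = growth inhibition from lowered OD615 after 24 h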

[2] = Restrictive medium S. cerevisiae growth inhibition, OD615, pilot screen of yeast lifespan reduction project, restrictive growth control (AID 706;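 active = growth inhibition above a set limit, 3 SD over mean compound inhibition, in both replicates, cut at about 43% in these data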;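 also: modified DeaD lifespan yeast strain shifted to restrictive glucose medium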); conditions: OD615, 48 h, at 10 µM, stronger effect = higher value
Outline: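 Buffer or medium: CSMM-D glucose medium. Material: genetically modified Saccharomyces cerevisiae, DeaD replicative lifespan assay strain. Times: 48 h compound exposure at 30 °C. Measured by: optical density at 615 nm.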

[3] = viability gain of MRP-1-high H69AR cells under doxorubicin, pilot screen, MRP-1 activator project, CellTiter-Glo, duplicate (AID 807;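 active = viability increase at or above a cutoff of the median across tested compounds plus 3 SD, cut at about 8.5% in these data, passing the limit was not always enough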;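 also: compound pretreatment 18-22 h then 72 h combined with doxorubicin; 0% = doxorubicin alone and 100% = vehicle without doxorubicin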); conditions: H69AR viability with doxorubicin, CellTiter-Glo luminescence; at 10 µM; stronger effect = higher value
[4] = growth suppression of beta-catenin knockout HCT116, pilot screen, human colon tumor cells (AID 823;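 active = cell viability at or below a set limit in both duplicate runs, the limit being the all-compound median minus 4 SD, cut at about 23% in these data, passing the limit was not always enough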;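 also: 0% = wells killed by 20 µM Hyamine and 100% = untreated DMSO cell wells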); conditions: CellTiter-Glo, 60 h, at 10 µM, stronger effect = lower value
[5] = growth suppression of PTEN-deleted HCT116, pilot screen, cell-based, HCT116 clonal line, CellTiter-Glo (AID 824); conditions: 60 h, at 10 µM, stronger effect = lower value;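 also: 0% = 20 µM Hyamine control and 100% = vehicle cell control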
[6] = inhibitors of the yeast RAM network, pilot screen, dse1pr::URA3 reporter, 5-FOA selection (AID 869;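 active = inhibition over a set limit, the all-compound mean plus 3 SD, in both replicate runs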;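 also: 0% = DMSO wells with no growth and 100% = 10 µM 1-NA-PP1 with full growth; RAM network block rescues cells from 5-FOA so hits raise OD615 growth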); conditions: S. cerevisiae dse1pr::URA3 5-FOA growth, OD615, 2 d; at 10 µM; stronger effect = higher value; strain carries analog-sensitive mutant Cbk1 kinase
[7] = RAM signaling pathway blockade in yeast – S. cerevisiae, Pdr1DBD-CYC8 efflux-inhibited sensitized strain, primary screen (AID 1298;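 active = RAM network inhibition above 8.4% in each of two replicates, 3 SD over the compound average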;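 also: 0% = DMSO untreated cells without growth and 100% = 10 µM 1-NA-PP1 full growth; higher means more yeast growth rescued from 5-FOA killing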); conditions: S. cerevisiae cbk1-as DSE1-URA3 strain, 5-FOA growth OD615, 2 d; at 50 µM; stronger effect = higher value

CCN(CCCNC(=O)Cn1cc2c(n1)CCCC2)c1cccc(C)c1
inactive: growth inhibition [1] -4.97% | growth inhibition [2] 3.35% | viability increase [3] -3.77% | viability [4] 86% | viability [5] 81.5% | inhibition [6] 0.48% | RAM network inhibition [7] 4.45%

Cc1ccc(S(=O)(=O)Cc2ccc(C(=O)N3CCCC3)o2)cc1
inactive: growth inhibition [1] -4.83% | growth inhibition [2] -13.4% | viability increase [3] -1.75% | viability [4] 99.2% | viability [5] 108% | inhibition [6] 1.19% | RAM network inhibition [7] 4.1%

COc1cccc(CNC(=O)Cn2cc3c(n2)CCCC3)c1
inactive: growth inhibition [1] -7.1% | growth inhibition [2] 4.65% | viability increase [3] 0.16% | viability [4] 100% | viability [5] 93.2% | inhibition [6] 1.44% | RAM network inhibition [7] 3.05%

Cc1cc(NC(=O)CSc2cn(CCNC(=O)c3ccccc3)c3ccccc23)no1
inactive: growth inhibition [1] -3.29% | growth inhibition [2] -0.585% | viability increase [3] -0.97% | viability [4] 88.1% | viability [5] 88.7% | inhibition [6] 3.04% | RAM network inhibition [7] 6.89%

COc1ccc(C2CC(c3ccccc3C)n3nc(N)nc3N2)cc1 (stereo not drawn)
inactive: growth inhibition [1] 1.94% | growth inhibition [2] 17.8% | viability increase [3] 0.56% | viability [4] 96.1% | viability [5] 87.6% | inhibition [6] 2.3% | RAM network inhibition [7] 1.89%

Cc1ccc(-n2ncc3c(N4CCC5(CC4)OCCO5)ncnc32)c(C)c1
inactive: growth inhibition [1] 1.21% | growth inhibition [2] 6.06% | viability increase [3] -7.95% | viability [4] 80.3% | viability [5] 83.8% | inhibition [6] 0.765% | RAM network inhibition [7] -1.04%

O=C(Cn1cnc2c(cnn2-c2ccc(F)cc2)c1=O)NCCc1ccccc1
inactive: growth inhibition [1] -1.94% | growth inhibition [2] -1.9% | viability increase [3] 1.69% | viability [4] 97.6% | viability [5] 95.7% | inhibition [6] 3.04% | RAM network inhibition [7] 6.6%

CC(C)C(C(=O)NC(C)(C)C)N1C(=O)c2ccccc2C1=O (stereo not drawn)
inactive: growth inhibition [1] -7.04% | growth inhibition [2] 0.73% | viability increase [3] 0.34% | viability [4] 101% | viability [5] 101% | inhibition [6] -0.63% | RAM network inhibition [7] 12.4%

C=CCSC1=NC(N)=C(C#N)C2(CCCCC2)C1C(N)=O (stereo not drawn)
inactive: growth inhibition [1] -4.98% | growth inhibition [2] 2.22% | viability increase [3] -1.39% | viability [4] 92.5% | viability [5] 96.6% | inhibition [6] 0.77% | RAM network inhibition [7] 2.04%

CC(C)c1nnc(NC(=O)CCN2C(=O)c3ccccc3C2=O)s1
inactive: growth inhibition [1] -11.7% | growth inhibition [2] -0.03% | viability increase [3] 0.32% | viability [4] 104% | viability [5] 106% | inhibition [6] 3.73% | RAM network inhibition [7] 5.82%

CC12CC(NC(=O)N1CCc1ccccc1)c1ccccc1O2 (stereo not drawn)
inactive: growth inhibition [1] -8.73% | growth inhibition [2] -25% | viability increase [3] -3.43% | viability [4] 74.9% | viability [5] 73.8% | inhibition [6] 1.45% | RAM network inhibition [7] 5.31%

Cc1ccc(NS(=O)(=O)c2cc(C(=O)O)ccc2Cl)cc1
inactive: growth inhibition [1] -5.58% | growth inhibition [2] -5.51% | viability increase [3] -1.55% | viability [4] 100% | viability [5] 95.2% | inhibition [6] 1.16% | RAM network inhibition [7] 7.99%

CN(C)S(=O)(=O)c1ccc2c(c1)c(=O)c(C(=O)N1CCN(c3ccccn3)CC1)cn2C
inactive: growth inhibition [1] -5.42% | growth inhibition [2] 5.45% | viability increase [3] 1.06% | viability [4] 97.9% | viability [5] 104% | inhibition [6] 0.415% | RAM network inhibition [7] 4.54%

CN(C)CCCCCNCCCNC(=O)/C=N\O
inactive: growth inhibition [1] -2.17% | growth inhibition [2] 3.62% | viability increase [3] 0.12% | viability [4] 98.3% | viability [5] 103% | inhibition [6] 3.2% | RAM network inhibition [7] 1.4%

O=C(Cc1cccs1)N1CCN(c2ccccn2)CC1
inactive: growth inhibition [1] -2.47% | growth inhibition [2] -11.1% | viability increase [3] -0.45% | viability [4] 93.5% | viability [5] 98% | inhibition [6] 0.735% | RAM network inhibition [7] 2.55%

O=C(OCC(=O)c1cccs1)c1ccc(NC(=O)c2ccco2)cc1
inactive: growth inhibition [1] -6.02% | growth inhibition [2] -19.9% | viability increase [3] -3.62% | viability [4] 96.9% | viability [5] 76.1% | inhibition [6] 0.87% | RAM network inhibition [7] 0.26%

COc1ccc(C2C(C(=O)c3cccs3)=C(O)C(=O)N2c2nnc(C)s2)cc1OC (stereo not drawn)
inactive: growth inhibition [1] -6.25% | growth inhibition [2] 9.11% | viability increase [3] 1.59% | viability [4] 102% | viability [5] 101% | inhibition [6] 1.33% | RAM network inhibition [7] 2.05%

N#CC1=C2SCN(c3ccc(F)cc3)CN2C(=O)CC1c1cccc(F)c1 (stereo not drawn)
inactive: growth inhibition [1] 4.17% | growth inhibition [2] 7.57% | viability increase [3] -2.71% | viability [4] 104% | viability [5] 96.7% | inhibition [6] 1.06% | RAM network inhibition [7] 7.08%

Cn1c(=O)oc2cc(S(=O)(=O)NC(Cc3ccccc3)C(=O)N3CCCCC3)ccc21 (stereo not drawn)
inactive: growth inhibition [1] -6.13% | growth inhibition [2] -11.9% | viability increase [3] -2.55% | viability [4] 109% | viability [5] 98.6% | inhibition [6] 2.8% | RAM network inhibition [7] 2.02%

NC(=O)CSc1oc(-c2ccc(F)cc2)nc1S(=O)(=O)c1ccccc1
inactive: growth inhibition [1] -6.54% | growth inhibition [2] -10.7% | viability increase [3] -4.42% | viability [4] 92.7% | viability [5] 87.8% | inhibition [6] 0.73% | RAM network inhibition [7] 1.45%

O=C1CN(C(=O)CN2CCOCC2)C(c2ccccc2)c2cc(Br)ccc2N1 (stereo not drawn)
inactive: growth inhibition [1] -9.19% | growth inhibition [2] -11.4% | viability increase [3] -3.48% | viability [4] 96.4% | viability [5] 92.8% | inhibition [6] 0.785% | RAM network inhibition [7] 1.01%

Cc1ccc(C2CC(c3ccccc3Cl)n3nc(N)nc3N2)cc1 (stereo not drawn)
inactive: growth inhibition [1] 0.815% | growth inhibition [2] 6.86% | viability increase [3] 2.22% | viability [4] 99.7% | viability [5] 92.5% | inhibition [6] 1.88% | RAM network inhibition [7] 1.81%

CC1=C(C(=O)OC(C)C)C(c2cccnc2)n2ncnc2N1 (stereo not drawn)
inactive: growth inhibition [1] -6.7% | growth inhibition [2] -11% | viability increase [3] 0.27% | viability [4] 101% | viability [5] 100% | inhibition [6] 0.07% | RAM network inhibition [7] 5.02%

CC(=O)Oc1cccc(N2C(=O)C3C(C2=O)C2C=CC3C23CC3)c1 (stereo not drawn)
inactive: growth inhibition [1] -8.98% | growth inhibition [2] -8.59% | viability increase [3] -0.99% | viability [4] 96.9% | viability [5] 101% | inhibition [6] 0.125% | RAM network inhibition [7] 0.63%
